Source: ChEMBL document CHEMBL3797170, “A Grand Challenge: Unbiased Phenotypic Function of Metabolites from Jaspis splendens against Parkinson's Disease” (J Nat Prod, 2016)
Active and inactive are the calls of the source. No cut-off for these calls is given here.

What was measured:
[1] = test system: ONS; assay: Induction of phenotypic perturbation in human ONS cells assessed as increase in mitochondrial marker at 10 uM after 24 hrs by mitotracker orange staining based assay relative to control; type: functional, cell-based
Procedure, shortened: (§1)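 hONS patient cells (line C1 200 08 0013; 1350/well, DMEM/F12 plus 10% FBS) were given 10 μM compound in 0.6% DMSO, with DMSO as control, for 24 h at 37 °C. MitoTracker Orange CMTMRos (400 nM, 30 min) was applied live before 4% PFA fixation. Anti-α-tubulin and anti-LC3b immunofluorescence plus DAPI followed. High-content imaging used six images/well, with cell segmentation, and each feature was expressed as log2 ratio versus DMSO.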

[2] = test system: ONS; assay: Induction of phenotypic perturbation in human ONS cells assessed as decrease in EEA1-associated early endosomes level in at 10 uM after 24 hrs by EEA1 staining based assay relative to control; type: functional, cell-based
Procedure, shortened: (§2)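 hONS cells from Parkinson's disease patient line C1 200 08 0013, 1350 cells/well in DMEM/F12 with 10% FBS, exposed to 10 μM compound (0.6% DMSO; DMSO alone as control) for 24 h at 37 °C, 5% CO2. Live stain with LysoTracker Red DND-99 (100 nM, 1 h), then PFA fixation, anti-EEA1 immunostaining, DAPI and CellMask. Imaged at 20×, six fields/well, per-cell features given as log2 ratio to DMSO.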

[3] = target: Tubulin alpha (Homo sapiens) (UniProt P0DPH7+P68366+Q71U36+P68363+Q9BQE3+Q6PEY2+A6NHL2+Q9NY65); assay: Induction of phenotypic perturbation in human ONS cells assessed as increase in apha tubulin marker at 10 uM after 24 hrs by alpha tubulin staining based assay relative to control; type: functional, cell-based; procedure, shortened: as §1
[4] = test system: ONS; assay: Induction of phenotypic perturbation in human ONS cells assessed as increase in lysosome marker at 10 uM after 24 hrs by lysotrack red DND-99 staining based assay relative to control; type: functional, cell-based; procedure, shortened: as §2
[5] = test system: ONS; assay: Induction of phenotypic perturbation in human ONS cells assessed as increase in LC3b marker at 10 uM after 24 hrs by LC3b staining based assay relative to control; type: functional, cell-based; procedure, shortened: as §1
[6] = Cytotoxicity against human ONS cells derived from parkinsons disease patients assessed as alteration of cellular parameters at 10 uM; type: cell-based
Procedure, shortened: (§3)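 Patient-derived hONS cells (Parkinson's line C1 200 08 0013), 1350 cells/well in DMEM/F12 + 10% FBS, exposed to 10 μM compound (0.6% DMSO final; DMSO 0.6% as negative control) for 24 h at 37 °C, 5% CO2. Plate 1: MitoTracker Orange 400 nM, fixed, anti-α-tubulin and anti-LC3b. Plate 2: LysoTracker Red 100 nM, anti-EEA1, CellMask. DAPI on all cells.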

[7] = Cytotoxicity against human ONS cells derived from parkinsons disease patients assessed as alteration of nuclear parameters at 10 uM; type: cell-based; procedure, shortened: as §3
[8] = test system: ONS; assay: Induction of phenotypic perturbation in human ONS cells assessed as decrease in autophagy markers level in at 10 uM after 24 hrs relative to control; type: functional, cell-based; procedure, shortened: as §3
[9] = test system: ONS; assay: Induction of phenotypic perturbation in human ONS cells assessed as increase in EEA1-associated early endosomes level in at 10 uM after 24 hrs by EEA1 staining based assay relative to control; type: functional, cell-based
[10] = test system: ONS; assay: Induction of phenotypic perturbation in human ONS cells assessed as decrease in lysosome marker at 10 uM after 24 hrs by lysotrack red DND-99 staining based assay relative to control; type: functional, cell-based

In the case of N=C(N)c1c[nH]c2cc(Br)ccc12, the Activity [1] was “Active”, the Activity [2] was “Active” and the Activity [3] was “Active”. The Activity [4] was “Active” and the Activity [5] was “Active”.
In the case of C[C@@H]1NC(=O)[C@@H](C)C/C=C/[C@H](C)C[C@H](C)OC(=O)C[C@H](c2ccc(O)cc2)NC(=O)[C@@H](Cc2c(Br)[nH]c3ccccc23)N(C)C1=O, the Activity [6] was “Toxic” and the Activity [7] was “Toxic”.
For COC(=O)c1c[nH]c2ncnc(N)c12, the Activity [2] was “Active”.
With C/C1=C\[C@H](C)C[C@H](C)OC(=O)C[C@H](c2ccc(O)cc2)NC(=O)[C@@H](Cc2c(Br)[nH]c3ccccc23)N(C)C(=O)[C@H](C)NC(=O)[C@@H](C)C1 [JASPAMIDE] the Activity [6] was “Toxic” and the Activity [7] was “Toxic”.
With NC(=O)c1c[nH]c2cc(Br)ccc12 the Activity [1] was “Active”, the Activity [2] was “Active” and the Activity [8] was “Active”. The Activity [3] was “Active”, the Activity [4] was “Active” and the Activity [5] was “Active”.
With NC(=O)c1cn([C@@H]2O[C@H](CO)[C@@H](O)[C@H]2O)c2ncnc(N)c12 the Activity [2] was “Active” and the Activity [8] was “Active”.
In the case of COc1cc2c3c(c(=O)oc2cc1O)NCCS3(=O)=O, the Activity [9] was “Active” and the Activity [10] was “Active”.
For CNc1nc2nccnc2c(=O)n1C, the Activity [1] was “Active”, the Activity [2] was “Active” and the Activity [3] was “Active”. For the same compound, the Activity [4] was “Active” and the Activity [5] was “Active”.
With N#Cc1c[nH]c2ncnc(N)c12 the Activity [2] was “Active”.
With NCCc1c[nH]c2cc(Br)ccc12 the Activity [2] was “Active” and the Activity [8] was “Active”.
In the case of C/C(=C\[C@H](C)C[C@H](C)O)C[C@H](C)C(=O)N[C@@H](C)C(=O)N(C)[C@H](Cc1c(Br)[nH]c2ccccc12)C(=O)N[C@H](CC(=O)O)c1ccc(O)cc1 [JASPLAKINOLIDE Z1], the Activity [1] was “Active”, the Activity [6] was “Toxic” and the Activity [2] was “Active”. For the same compound, the Activity [7] was “Toxic”, the Activity [3] was “Active” and the Activity [4] was “Active”. The Activity [5] was “Active”.
With Cc1cn([C@H]2C[C@H](O)[C@@H](CO)O2)c(=O)[nH]c1=O the Activity [2] was “Active” and the Activity [8] was “Active”.
For NC(=O)c1c[nH]c2ncnc(N)c12, the Activity [2] was “Active”.
With N#Cc1cn([C@@H]2O[C@H](CO)[C@@H](O)[C@H]2O)c2nc[nH]c(=O)c12 the Activity [1] was “Active”, the Activity [2] was “Active” and the Activity [3] was “Active”. For the same compound, the Activity [4] was “Active” and the Activity [5] was “Active”.
In the case of C=C1C[C@H](C)C(=O)N[C@@H](C)C(=O)N(C)[C@H](Cc2c(Br)[nH]c3ccccc23)C(=O)N[C@@H](c2ccc(O)cc2)CC(=O)O[C@@H](C)C[C@@H](C)C1=O [JASPLAKINOLIDE B], the Activity [6] was “Toxic” and the Activity [7] was “Toxic”.
In the case of Nc1ncc2ncn([C@@H]3O[C@H](CO)[C@@H](O)[C@H]3O)c2n1, the Activity [2] was “Active” and the Activity [8] was “Active”.
For CSc1c(CC(=O)O)[n+](C)cn1C, the Activity [1] was “Active”, the Activity [2] was “Active” and the Activity [3] was “Active”. For the same compound, the Activity [4] was “Active” and the Activity [5] was “Active”.
With COC(=O)c1c[nH]c2cc(Br)ccc12 the Activity [2] was “Active”.
With O=C(NC(=O)c1c[nH]c2cc(Br)ccc12)c1c[nH]c2cc(Br)ccc12 the Activity [1] was “Active”, the Activity [2] was “Active” and the Activity [3] was “Active”. The Activity [4] was “Active” and the Activity [5] was “Active”.
In the case of COC(=O)c1cn([C@@H]2O[C@H](CO)[C@@H](O)[C@H]2O)c2ncnc(N)c12, the Activity [2] was “Active”.
In the case of C/C1=C\[C@H](C)C[C@H](C)OC(=O)C[C@H](c2ccc(O)c(Br)c2)NC(=O)[C@@H](Cc2c(Br)[nH]c3ccccc23)N(C)C(=O)[C@H](C)NC(=O)[C@@H](C)C1 [PIPESTELIDE A], the Activity [6] was “Toxic” and the Activity [7] was “Toxic”.
In the case of Nc1nc2c(ncn2[C@@H]2O[C@H](CO)[C@@H](O)[C@H]2O)c(=O)[nH]1, the Activity [2] was “Active” and the Activity [8] was “Active”.
In the case of N#Cc1cn([C@@H]2O[C@H](CO)[C@@H](O)[C@H]2O)c2ncnc(N)c12, the Activity [2] was “Active” and the Activity [8] was “Active”.
